# Reference: ChEMBL document CHEMBL1944515 (J Med Chem, 2012)
# Calls of active or inactive are those of the source. The calls are words filed in the database; no cut-off is given here.
# Key:
# HeLa [1] = assay: Induction of apoptosis in human HeLa cells assessed as viable cells at 100 nM after 48 hrs by FITC conjugated annexin-V/PI staining-based flow cytometry (reference value: 86.7%); assay type: functional; conditions: read-out: Activity
# Outline: (§1)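 Flow cytometry of HeLa cells after 24 or 48 h exposure, double-stained with annexin-V-FITC and propidium iodide. Excitation at 488 nm, emission at 525 nm (FITC) and 585 nm (PI). Quadrants scored as live, early apoptotic, late apoptotic or necrotic cells.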
# HT-29 = assay: Anticancer activity against human HT-29 cells xenografted in BALB/c nude mouse assessed as reduction in tumor volume at 100 mg/kg, ip administered on days 0,2 and 4 measured on day 24 relative to vehicle treated control; assay type: functional; design: scale not given: the % may be the effect or the level left; conditions: route intraperitoneal
# Outline: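 HT-29 cells in log phase, resuspended in serum-free RPMI 1640 at 1 × 10^7 cells/mL, inoculated 0.2 mL subcutaneously in the back of nude mice. At ~300 mm3, 18 mice were randomized to vehicle or two treatment groups. Dosing: 100 mg/kg in DMSO, ip at 0.01 mL/g, on days 0, 2 and 4. Tumor volume by caliper as (LW2)/2 and body weight recorded; n = 6 per group, mean ± SEM.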
# [2] = biological target: T1, M-phase inducer phosphatase 3 (Homo sapiens) (UniProt P30307); assay: Induction of cdc2 (Tyr15) dephosphorylation in human HeLa cells at 50 to 100 nM after 24 hrs by Western blot analysis
# T1 sequence (whole entry): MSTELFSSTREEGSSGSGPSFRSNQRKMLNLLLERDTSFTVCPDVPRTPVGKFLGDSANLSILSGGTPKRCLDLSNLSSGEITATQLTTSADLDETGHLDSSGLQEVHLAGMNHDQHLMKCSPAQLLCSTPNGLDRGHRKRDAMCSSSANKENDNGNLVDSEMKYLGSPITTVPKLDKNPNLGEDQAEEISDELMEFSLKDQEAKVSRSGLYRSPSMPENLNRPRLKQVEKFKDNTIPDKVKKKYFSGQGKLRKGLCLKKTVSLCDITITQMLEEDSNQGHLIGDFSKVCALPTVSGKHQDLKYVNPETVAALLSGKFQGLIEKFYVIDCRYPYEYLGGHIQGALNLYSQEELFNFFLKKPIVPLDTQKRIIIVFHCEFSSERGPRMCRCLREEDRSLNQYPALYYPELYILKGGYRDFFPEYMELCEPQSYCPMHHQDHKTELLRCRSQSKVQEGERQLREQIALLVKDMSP
# HeLa [3] = assay: Induction of cell cycle arrest in human HeLa cells assessed as decrease in S phase cells at 15 to 250 nM after 24 hrs by flow cytometry; assay type: functional, cell-based
# Outline: (§2)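 5 × 10^5 exponentially growing HeLa cells were treated with 15–250 nM for 24 h, fixed in ice-cold 70% ethanol, then treated with lysis buffer containing RNase A and 0.1% Triton X-100. PI staining of DNA content, read by flow cytometry. Mean ± SEM of three independent experiments.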
# HeLa [4] = assay: Induction of mitochondrial depolarization in human HeLa cells assessed as JC1 monomer level after 48 hrs by JC1-based fluorescent staining (reference value: 0.8%); assay type: functional
# Outline: (§3)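 Mitochondrial membrane potential in HeLa cells after 24 or 48 h incubation, measured with the JC-1 dye by flow cytometry. Aggregates read as red (590 nm) and monomers as 530 nm; output is the percentage of depolarized cells. Mean ± SEM of three independent experiments.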
# HeLa [5] = assay: Induction of apoptosis in human HeLa cells assessed as caspase3 activation at 50 to 100 nM after 24 to 48 hrs by Western blot analysis; assay type: functional, cell-based
# Outline: (§4)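 HeLa cells were treated for 24 or 48 h, washed in ice-cold PBS and lysed on ice for 30 min; lysates were spun at 15000g, 4 °C. 20 μg protein per lane on SDS-PAGE (7.5–15%), then PVDF. Blocked overnight at 4 °C, primary antibodies 2 h at room temperature, peroxidase secondary 60 min, ECL detection. Blots were reprobed for β-actin as loading control.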
# LoVo = assay: Resistance ratio of IC50 for human doxorubicin-resistant LoVo cells to human LoVo cells; assay type: functional
# [6] = Inhibition of bovine tubulin polymerisation after 20 mins by turbidimetric analysis; design: species or system Bos taurus
# Outline: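 Bovine brain tubulin at 10 μM was preincubated with varying compound concentrations in glutamate buffer at 30 °C, cooled to 0 °C, and 0.4 mM GTP added. Samples were warmed to 30 °C and assembly followed by turbidity at 350 nm.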
# HeLa [7] = assay: Induction of cell cycle arrest in human HeLa cells assessed as decrease in G1 phase cells at 15 to 250 nM after 24 hrs by flow cytometry; assay type: functional, cell-based; outline: as §2
# HeLa [8] = assay: Induction of necrosis in human HeLa cells assessed as necrotic cells at 100 nM after 48 hrs by FITC conjugated annexin-V/PI staining-based flow cytometry (reference value: 0.7%); assay type: functional; outline: as §1
# HeLa [9] = assay: Induction of apoptosis in human HeLa cells assessed as caspase9 activation at 50 to 100 nM after 24 to 48 hrs by Western blot analysis; assay type: functional, cell-based; outline: as §4
# HeLa [10] = assay: Induction of apoptosis in human HeLa cells assessed as late apoptotic cells at 100 nM after 48 hrs by FITC conjugated annexin-V/PI staining-based flow cytometry (reference value: 2.9%); assay type: functional
# HeLa [11] = assay: Induction of mitochondrial depolarization in human HeLa cells after 24 to 48 hrs by JC1-based fluorescent staining; assay type: functional, cell-based; outline: as §3
# [12] = Cytotoxicity against human CEM/VBL100 cells after 72 hrs by MTT assay; assay type: functional, cell-based; conditions: CEM/VBL100, 72 h
# Outline: (§5)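 Cells seeded at 8 × 10^3 per well and left 18 h at 37 °C, 5% CO2, then given fresh medium with compound at a range of concentrations for 72 h; DMSO at most 0.25% final. Viability read by MTT relative to 0.25% DMSO-treated cells. […] LoVoDoxo kept in Ham's F12 with 0.1 μg/mL doxorubicin; A549-T12 kept in DMEM with 12 nM paclitaxel.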
# CCRF-CEM = assay: Cytotoxicity against human CEM cells after 72 hrs by MTT assay; assay type: functional, cell-based; outline: as §5
# HeLa [13] = assay: Induction of mitochondrial depolarization in human HeLa cells at 50 to 100 nM by JC1-based fluorescent staining; assay type: functional, cell-based; conditions: TDE = time-dependent effect; outline: as §3
# HeLa [14] = assay: Induction of cell cycle arrest in human HeLa cells assessed as increase in G2/M phase cells after 24 hrs by flow cytometry; assay type: functional, cell-based; outline: as §2
# HeLa [15] = assay: Induction of apoptosis in human HeLa cells assessed as decrease in cdc25c level at 50 to 100 nM after 24 hrs by Western blot analysis; assay type: functional, cell-based; conditions: in the assay text read “48 hrs” for “24 hrs”; outline: as §4
# HeLa [16] = assay: Induction of apoptosis in human HeLa cells assessed as change in Bax protein expression at 50 to 100 nM after 24 to 48 hrs by Western blot analysis; assay type: functional, cell-based; outline: as §4
# HeLa [17] = assay: Induction of apoptosis in human HeLa cells assessed as increase in annexin-V positive apoptotic cells at 50 to 100 nM by FITC conjugated annexin-V/PI staining-based flow cytometry; assay type: functional, cell-based; conditions: TDE = time-dependent effect; outline: as §1
structure (smiles),measurement,setting,value
CCOc1ccc(-c2nnnn2-c2cc(OC)c(OC)c(OC)c2)cc1,viability at 0.1 µM,HeLa [1],36.1%
same,Activity,HT-29,66%
same,induction,[2],Active
same,Activity,HeLa [3],Active
same,Activity,HeLa [4],19.1%
same,Activity,HeLa [5],Active
same,Ratio IC50,LoVo,0.64
same,IC50,[6],1100 nM
same,Activity,HeLa [7],Active
same,Activity,HeLa [8],1.8%
same,Activity,HeLa [9],Active
same,Activity,HeLa [10],27.7%
same,Activity,HeLa [11],Dose-dependent effect
same,IC50,[12],0.7 nM
same,IC50,CCRF-CEM,3.1 nM
same,Activity,HeLa [13],tde
same,Activity,HeLa [14],Dose-dependent effect
same,Activity,HeLa [15],Active
same,Activity,HeLa [16],inactive
same,Activity,HeLa [17],tde
